Experimental data taken from ChEMBL document CHEMBL3272177, “Hypolipidemic alkoxybenzoic acids” (1976).

Columns and labels:
Set-up in all cases: scale not given: the % may be the effect or the level left
Rattus norvegicus [1] = species: Rattus norvegicus; experiment: Reduction in sterol level in CFE rat […] at 0.025% of diet treated through diet for 6 days relative to control; format: functional, Serum
Method in brief: (§1)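 Compound dissolved in methanol-chloroform (1:3 v/v), mixed into ground rat chow at 0.1, 0.05 or 0.025% (w/w), and solvent evaporated; controls received solvent-treated chow. Rats fed ad libitum with water for 6 days, then killed fed and bled. Serum sterols and triglycerides measured by autoanalyzer. Values given as percent of control, mean ± SE; significance by Student's t test.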

Rattus norvegicus [2] = species: Rattus norvegicus; experiment: Reduction in sterol level in CFE rat […] in serum at 0.1% of diet treated through diet for 6 days relative to control; format: functional; method in brief: as §1
Rattus norvegicus [3] = species: Rattus norvegicus; experiment: Reduction in triglyceride level in CFE rat […] in serum at 0.1% of diet treated through diet for 6 days relative to control; format: functional; method in brief: as §1
Rattus norvegicus [4] = species: Rattus norvegicus; experiment: Reduction in sterol level in CFE rat […] in serum at 0.05% of diet treated through diet for 6 days relative to control; format: functional; method in brief: as §1
Rattus norvegicus [5] = species: Rattus norvegicus; experiment: Reduction in triglyceride level in CFE rat […] at 0.025% of diet treated through diet for 6 days relative to control; format: functional, Serum; method in brief: as §1
Rattus norvegicus [6] = species: Rattus norvegicus; experiment: Reduction in triglyceride level in CFE rat […] in serum at 0.05% of diet treated through diet for 6 days relative to control; format: functional; method in brief: as §1

| Structure (SMILES) | Activity (Rattus norvegicus [1]) | Activity (Rattus norvegicus [2]) | Activity (Rattus norvegicus [3]) | Activity (Rattus norvegicus [4]) | Activity (Rattus norvegicus [5]) | Activity (Rattus norvegicus [6]) |
| --- | --- | --- | --- | --- | --- | --- |
| CC(C)CCCC(C)CCCC(C)CCOc1ccc(C(=O)O)cc1 (configuration not stated) | 81% | 87% | 26% | 73% | 72% | 72% |
| C=CCCCCCCCCCOc1ccc(C(=O)O)cc1 | 100% | 86% | 60% | 99% | 82% | 81% |
| O=C(O)c1ccc(OC2CCCCCCCCCCC2)cc1 | 87% | 86% | 87% | 94% | 97% | 81% |
| O=C(O)c1ccc(OCCCCCCCCCCCO)cc1 | 91% | 113% | 81% | 106% | 83% | 93% |
| COCCCCCCCCCCCOc1ccc(C(=O)O)cc1 | 79% | 97% | 64% | 90% | 80% | 53% |
| CCOCCCCCCCCCCCOc1ccc(C(=O)O)cc1 | 103% | 95% | 63% | 109% | 66% | 73% |
| CCCCOCCCCCCCCCCCOc1ccc(C(=O)O)cc1 | 75% | 97% | 55% | 81% | 74% | 67% |
| O=C(O)c1ccc(OCCCCCCCCCCCS)cc1 | 44% | 80% | 44% | 74% | 61% | 47% |
| O=C(O)c1ccc(OCCCCCCCCCCCCS)cc1 | 88% | 79% | 26% | 81% | 61% | 46% |
| O=C(O)c1ccc(OCCCCCCCCCCCCCCCS)cc1 | 100% | 82% | 40% | 81% | 56% | 42% |
| O=C(O)c1ccc(OCCCCCCCCCCCCCCCCS)cc1 | 82% | 83% | 37% | 82% | 51% | 35% |
| CCSCCCCCCCCCCCOc1ccc(C(=O)O)cc1 | 74% | 76% | 48% | 70% | 60% | 56% |
| CCSCCCCCCCCCCCCCCCCOc1ccc(C(=O)O)cc1 | 89% | 90% | 45% | 88% | 59% | 48% |
| CCCSCCCCCCCCCCCOc1ccc(C(=O)O)cc1 | 96% | 86% | 42% | 94% | 61% | 43% |
| CCCCSCCCCCCCCCCCOc1ccc(C(=O)O)cc1 | 70% | 76% | 60% | 76% | 60% | 53% |
| O=C(O)c1ccc(OCCCCCCCCCCCSCc2ccccc2)cc1 | 88% | 77% | 41% | 75% | 71% | 55% |
| O=C(O)c1ccc(OCCCCCCCCCCCCCCCSCc2ccccc2)cc1 | 109% | 82% | 37% | 101% | 70% | 50% |
| CCCC[S+]([O-])CCCCCCCCCCCOc1ccc(C(=O)O)cc1 (configuration not stated) | 102% | 102% | 44% | 97% | 83% | 54% |
| CC[S+]([O-])CCCCCCCCCCCCCCCCOc1ccc(C(=O)O)cc1 (configuration not stated) | 89% | 94% | 55% | 81% | 87% | 80% |
| CCCCS(=O)(=O)CCCCCCCCCCCOc1ccc(C(=O)O)cc1 | 91% | 94% | 57% | 95% | 81% | 69% |
| CCS(=O)(=O)CCCCCCCCCCCCCCCCOc1ccc(C(=O)O)cc1 | 90% | 89% | 60% | 83% | 70% | 61% |

| Structure (SMILES) | Activity (Rattus norvegicus [1]) | Activity (Rattus norvegicus [2]) | Activity (Rattus norvegicus [3]) | Activity (Rattus norvegicus [4]) | Activity (Rattus norvegicus [5]) | Activity (Rattus norvegicus [6]) |
| --- | --- | --- | --- | --- | --- | --- |
| CCCCNCCCCCCCCCCCOc1ccc(C(=O)O)cc1 | 98% | 100% | 100% | 104% | 119% | 103% |
| O=C(O)CCCCCCCCCCOc1ccc(C(=O)O)cc1 | 96% | 94% | 100% | 100% | 118% | 135% |
| CCCCNC(=O)CCCCCCCCCCOc1ccc(C(=O)O)cc1 | 99% | 88% | 85% | 96% | 93% | 87% |
| CC(C)CCCC(C)CCCC(C)CCCC(C)CCOc1ccc(C(=O)O)cc1 (configuration not stated) | 87% | 71% | 72% | 84% | 110% | 104% |
| O=C(O)c1ccc(OCC2CCCCCCCCCCC2)cc1 | 104% | 101% | 160% | 105% | 123% | 130% |
| CCCCCCCCCCCCCCC(C)Oc1ccc(C(=O)O)cc1 (configuration not stated) | 90% | 84% | 70% | 85% | 92% | 72% |
| CCCCCCCCCCCCCC(CC)Oc1ccc(C(=O)O)cc1 (configuration not stated) | 82% | 85% | 75% | 86% | 83% | 78% |
| CCCCCCCCCCCCC(CCC)Oc1ccc(C(=O)O)cc1 (configuration not stated) | 78% | 74% | 53% | 76% | 70% | 62% |
| O=C(O)c1ccc(OC2C3CC4CC(C3)CC2C4)cc1 (configuration not stated) | 88% | 96% | 88% | 92% | 79% | 82% |
| CCCCCCCCCCCC(C)(C)Oc1ccc(C(=O)O)cc1 | 90% | 83% | 63% | 88% | 74% | 80% |
| CCCCCCCCCCCCC(C)(C)Oc1ccc(C(=O)O)cc1 | 100% | 97% | 87% | 90% | 77% | 79% |
| CCCCCCCCCCCCCC(C)(C)Oc1ccc(C(=O)O)cc1 | 92% | 100% | 83% | 120% | 127% | 105% |
| CCCCCCCCCCCCCCCC(C)(C)Oc1ccc(C(=O)O)cc1 | 101% | 96% | 100% | 112% | 103% | 111% |
| O=C(O)c1ccc(OC23CC4CC(CC(C4)C2)C3)cc1 | 90% | 88% | 85% | 87% | 85% | 89% |
| CCCCCCCCC/C=C/CCCOc1ccc(C(=O)O)cc1 | 87% | 77% | 87% | 73% | 89% | 89% |
| CCCCCCCCCC/C=C/CCCOc1ccc(C(=O)O)cc1 | 92% | 79% | 92% | 92% | 72% | 76% |
| CCCCCCCCCCC/C=C/CCCOc1ccc(C(=O)O)cc1 | 75% | 69% | 59% | 67% | 76% | 76% |
| CCCCCCCCCCCCC/C=C\COc1ccc(C(=O)O)cc1 | 95% | 90% | 60% | 87% | 88% | 79% |
| CCCCCCCCCCCCC/C=C/COc1ccc(C(=O)O)cc1 | 106% | 81% | 46% | 85% | 45% | 57% |
| CCCCCCCCCCCCCC#CCOc1ccc(C(=O)O)cc1 | 98% | 82% | 75% | 88% | 96% | 65% |
| C=CCCCCCCCC/C=C/CCCOc1ccc(C(=O)O)cc1 | 92% | 74% | 83% | 87% | 83% | 96% |
